Test results reported in ChEMBL document CHEMBL1135065, “2-(anilinomethyl)imidazolines as alpha1A adrenergic receptor agonists: 2'-heteroaryl and 2'-oxime ether series” (Bioorg Med Chem Lett, 2002).

Experiments:
[1] = target: T1, Alpha-1B adrenergic receptor (Homo sapiens, UniProt P35368); assay: In vitro binding affinity against human Alpha-1B adrenergic receptor expressed in rat-1 fibroblasts
T1 sequence (P35368 whole entry): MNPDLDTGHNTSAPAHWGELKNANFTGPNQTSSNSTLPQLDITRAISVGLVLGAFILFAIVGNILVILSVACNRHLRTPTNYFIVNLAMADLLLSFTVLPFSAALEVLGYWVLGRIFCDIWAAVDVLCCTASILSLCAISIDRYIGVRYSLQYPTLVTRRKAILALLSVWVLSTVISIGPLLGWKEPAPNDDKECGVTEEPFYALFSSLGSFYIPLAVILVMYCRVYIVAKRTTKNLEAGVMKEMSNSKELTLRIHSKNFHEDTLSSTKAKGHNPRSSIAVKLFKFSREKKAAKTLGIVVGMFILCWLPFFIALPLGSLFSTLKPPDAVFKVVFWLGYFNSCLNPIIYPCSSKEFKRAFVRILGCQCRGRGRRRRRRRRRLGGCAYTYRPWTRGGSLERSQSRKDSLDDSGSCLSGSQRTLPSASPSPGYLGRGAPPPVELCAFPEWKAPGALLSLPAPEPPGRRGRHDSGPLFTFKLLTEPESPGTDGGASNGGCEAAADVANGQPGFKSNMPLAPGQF
In short: (§1)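 Radioligand binding on membranes from Rat-1 fibroblasts expressing human α1A, α1B or α1D adrenoceptor. Affinity reported as pIC50, mean of at least two experiments.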

[2] = target: T2, Alpha-1D adrenergic receptor (Homo sapiens, UniProt P25100); assay: In vitro activation of human alpha-1D receptor expressed in rat-1 fibroblasts via calcium using mobilization through the Gq coupled PLC pathway as functional assay
T2 sequence (P25100 whole entry): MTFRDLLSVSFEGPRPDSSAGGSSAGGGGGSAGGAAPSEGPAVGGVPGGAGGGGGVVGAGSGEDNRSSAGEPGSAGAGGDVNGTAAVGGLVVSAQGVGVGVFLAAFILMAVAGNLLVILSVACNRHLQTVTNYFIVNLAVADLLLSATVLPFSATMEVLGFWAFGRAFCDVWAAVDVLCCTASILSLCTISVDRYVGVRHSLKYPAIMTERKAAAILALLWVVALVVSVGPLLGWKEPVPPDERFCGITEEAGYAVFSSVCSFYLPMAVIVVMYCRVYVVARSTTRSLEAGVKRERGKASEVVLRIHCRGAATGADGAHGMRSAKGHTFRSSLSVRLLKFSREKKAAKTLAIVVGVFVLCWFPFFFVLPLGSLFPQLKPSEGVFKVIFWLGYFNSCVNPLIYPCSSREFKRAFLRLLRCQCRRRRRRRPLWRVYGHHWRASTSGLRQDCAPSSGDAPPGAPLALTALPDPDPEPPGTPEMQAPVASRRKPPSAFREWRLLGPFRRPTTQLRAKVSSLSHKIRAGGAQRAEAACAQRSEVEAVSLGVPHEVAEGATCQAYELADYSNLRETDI
In short: (§2)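 Calcium mobilization via Gq/PLC was read by FLIPR with Calcium Green fluorescent dye. Eleven-point concentration–response curves, top concentration typically 5 µM, expressed as percent of the 40 µM phenylephrine response. Values are pEC50 and % maximal response, mean of at least two experiments.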

[3] = target: T2, Alpha-1D adrenergic receptor; assay: In vitro binding affinity against human Alpha-1D adrenergic receptor expressed in rat-1 fibroblasts; in short: as §1
[4] = target: T3, Alpha-1A adrenergic receptor (Homo sapiens, UniProt P35348); assay: In vitro binding affinity against human Alpha-1A adrenergic receptor expressed in rat-1 fibroblasts cells; type: cell-based, Fibroblast; in short: as §1
T3 sequence (P35348 whole entry): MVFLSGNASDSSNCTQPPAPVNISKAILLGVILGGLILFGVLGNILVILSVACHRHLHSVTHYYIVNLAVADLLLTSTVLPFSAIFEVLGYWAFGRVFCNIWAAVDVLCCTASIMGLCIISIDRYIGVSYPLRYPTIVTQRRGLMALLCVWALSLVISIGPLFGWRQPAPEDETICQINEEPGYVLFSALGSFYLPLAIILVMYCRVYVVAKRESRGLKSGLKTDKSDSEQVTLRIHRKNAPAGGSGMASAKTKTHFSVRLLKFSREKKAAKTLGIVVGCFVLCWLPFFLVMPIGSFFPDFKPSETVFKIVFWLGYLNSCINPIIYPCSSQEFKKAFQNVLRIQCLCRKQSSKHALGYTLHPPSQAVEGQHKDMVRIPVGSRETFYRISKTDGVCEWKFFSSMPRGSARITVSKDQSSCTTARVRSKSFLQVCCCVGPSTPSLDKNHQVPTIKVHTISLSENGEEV

[5] = target: T1, Alpha-1B adrenergic receptor; assay: In vitro activation of human Alpha-1B receptor expressed in rat-1 fibroblasts via calcium mobilization through the Gq coupled PLC pathway as functional assay
[6] = target: T3, Alpha-1A adrenergic receptor; assay: In vitro activation of human alpha-1A receptor expressed in rat-1 fibroblasts via calcium mobilization through the Gq coupled PLC pathway as functional assay; in short: as §2
[7] = target: T4, Alpha-1A adrenergic receptor (Homo sapiens) (UniProt P35348); assay: In vitro human alpha-1A receptor activation determined via calcium mobilization through the Gq coupled PLC pathway in rat-1 fibroblasts as percent maximum of phenylephrine response; type: functional
T4 sequence (whole entry): T3 sequence (P35348 whole entry)
In short: as §2, with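 “Human α1A (clone #137–12) or α1D (clone #16–7) adrenoceptor stably expressed in Rat-1 fibroblasts. Calcium mobilization” for “Calcium mobilization”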

| Structure (SMILES) | IC50 [1] [nM] | EC50 [2] [nM] | IC50 [3] [nM] | IC50 [4] [nM] | EC50 [5] [nM] | EC50 [6] [nM] | Max [7] [%] |
| --- | --- | --- | --- | --- | --- | --- | --- |
| c1cnc(-c2ccccc2NCC2=NCCN2)nc1 | 2190 | 81.3 | 417 | 191 | 77.6 | 10 | – |
| Cc1ccsc1-c1ccccc1NCC1=NCCN1 | – | 49 | – | – | 112 | 0.851 | – |
| Cc1cccnc1-c1ccccc1NCC1=NCCN1 | – | > 100000 | – | – | > 100000 | 24.5 | – |
| c1ccc(-c2ccccc2NCC2=NCCN2)nc1 | 589 | 41.7 | 117 | 81.3 | 30.2 | 6.76 | – |
| c1csc(-c2ccccc2NCC2=NCCN2)c1 | – | 18.2 | – | – | 5.75 | 2.24 | – |
| FC(F)(F)c1cccnc1-c1ccccc1NCC1=NCCN1 | – | > 100000 | – | – | > 100000 | 676 | – |
| Nc1nccc(-c2ccccc2NCC2=NCCN2)n1 | – | 28.8 | – | – | > 5010 | 42.7 | – |
| CC/C(=N/OC)c1ccccc1NCC1=NCCN1 | – | > 5010 | – | – | > 5010 | 87.1 | 141 |
| Cc1nc(-c2ccccc2NCC2=NCCN2)cs1 | – | > 5010 | – | – | 69.2 | 4.47 | – |
| CC/C(=N\OC)c1ccccc1NCC1=NCCN1 | – | > 100000 | – | – | > 100000 | 3.31 | 112 |
| Cc1noc(-c2ccccc2NCC2=NCCN2)n1 | – | > 5010 | – | – | > 5010 | 661 | – |
| CO/N=C(\C)c1ccccc1NCC1=NCCN1 | – | > 5010 | – | – | > 5010 | 20.9 | 92 |
| CCO/N=C(\C)c1ccccc1NCC1=NCCN1 | – | > 5010 | – | – | > 5010 | 52.5 | 102 |
| Cc1nc(-c2ccccc2NCC2=NCCN2)no1 | – | > 5010 | – | – | 676 | 724 | – |
| CO/N=C/c1ccccc1NCC1=NCCN1 | 162 | > 5010 | 42.7 | 282 | > 5010 | 51.3 | 94 |

Now from value to molecule:

| IC50 [1] [nM] | EC50 [2] [nM] | IC50 [3] [nM] | IC50 [4] [nM] | EC50 [5] [nM] | EC50 [6] [nM] | Max [7] [%] | Structure (SMILES) |
| --- | --- | --- | --- | --- | --- | --- | --- |
| 132 | 2.88 | 38 | 35.5 | 3.72 | 0.794 | – | c1ccc(-c2ccno2)c(NCC2=NCCN2)c1 |
| – | 16.2 | – | – | 6.31 | 0.468 | – | c1coc(-c2ccccc2NCC2=NCCN2)c1 |
| – | > 5010 | – | – | > 5010 | 110 | – | Cc1ncc(-c2ccccc2NCC2=NCCN2)o1 |
| – | > 100000 | – | – | > 100000 | 45.7 | – | c1ccc(-c2cnoc2)c(NCC2=NCCN2)c1 |
| – | > 5010 | – | – | > 5010 | 324 | – | Cc1nc(-c2ccccc2NCC2=NCCN2)co1 |
| 447 | 5.01 | 40.7 | 45.7 | 1.62 | 0.661 | – | c1ccc(-c2ncco2)c(NCC2=NCCN2)c1 |
| – | > 100000 | – | – | > 100000 | 36.3 | – | Cc1ccc(-c2ccccc2NCC2=NCCN2)s1 |
| – | > 2000 | – | – | 46.8 | 2.69 | – | Cc1ccc(-c2ccccc2NCC2=NCCN2)o1 |
| – | > 100000 | – | – | 95.5 | 38.9 | – | Cc1cc(-c2ccccc2NCC2=NCCN2)on1 |
| 324 | > 100000 | 347 | 191 | > 100000 | 15.1 | – | Cc1ncoc1-c1ccccc1NCC1=NCCN1 |
| 229 | > 5010 | 295 | 457 | > 5010 | 17.4 | – | c1ccc(-c2cnco2)c(NCC2=NCCN2)c1 |
| – | 182 | – | – | 339 | 4.57 | – | c1ccc(-c2cnccn2)c(NCC2=NCCN2)c1 |
